Here are results for six compounds from ChEMBL document CHEMBL4346740, “Development of novel lithocholic acid derivatives as vitamin D receptor agonists” (Bioorg Med Chem, 2019).

The target in assay [1] is T1, Vitamin D3 receptor (Homo sapiens) (UniProt P11473).
T1 sequence (whole entry): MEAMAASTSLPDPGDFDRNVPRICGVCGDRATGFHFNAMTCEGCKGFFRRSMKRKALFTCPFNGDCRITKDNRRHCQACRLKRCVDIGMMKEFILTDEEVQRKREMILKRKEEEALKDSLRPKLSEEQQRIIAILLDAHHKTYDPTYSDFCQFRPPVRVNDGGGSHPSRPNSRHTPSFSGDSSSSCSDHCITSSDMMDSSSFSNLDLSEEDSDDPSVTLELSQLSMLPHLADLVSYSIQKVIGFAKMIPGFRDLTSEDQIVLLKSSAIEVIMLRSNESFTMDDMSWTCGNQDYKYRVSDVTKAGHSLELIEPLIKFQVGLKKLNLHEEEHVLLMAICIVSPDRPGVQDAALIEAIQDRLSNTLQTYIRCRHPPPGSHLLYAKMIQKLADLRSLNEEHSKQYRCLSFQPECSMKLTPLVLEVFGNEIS
The assay can be described thus: Transactivation of VDR in human […] cell assessed as cell differentiation at 10^-5 M measured after 4 days by NBT dye-based assay. Put shortly:
(§1)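 HL-60 cells grown in RPMI-1640 with 5% FBS, diluted to 8.0 × 10^4 cells/mL. Compound added from ethanol solution; ethanol-only control; 1α,25(OH)2D3 run alongside each time. Incubated 4 days at 37 °C, 5% CO2. Cells then exposed 20 min at 37 °C to 0.2% NBT with TPA (200 ng/mL) in PBS. Formazan-positive percentage scored in at least 200 cells.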

The target in assay [2] is T1, Vitamin D3 receptor (Homo sapiens). The assay can be described thus: Transactivation of human VDR expressed in COS-7 cells transfected with mouse […] for 24 hrs by luciferase based reporter gene assay. It counts as cell-based. The procedure, abridged: (§2)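 COS-7 cells in DMEM with 5% FCS, lipofected at 24 h with SPPx3-TK-LUC (three mouse osteopontin VDRE copies), pCMX-hVDR and pRL-CMV. After 4 h, switched to DMEM with 1% FCS. Next day, compound, 1α,25(OH)2D3 or ethanol vehicle added for 24 h. Lysate luciferase normalized to sea pansy internal control; triplicate.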
For orientation: In a reporter assay the amount or activity of a reporter protein is the signal.

Assay [3] shares this target. The assay can be described thus: Transactivation of human VDR expressed in COS-7 cells transfected with mouse osteopontin VDRE at >1 uM measured after 24 hrs by luciferase based reporter gene assay. Format: cell-based. Put shortly:
as §2

Assay [4] shares this target. The assay can be described thus: Transactivation of VDR in human […] cell assessed as cell differentiation at 10^-7 to 10^-5 M measured after 4 days by NBT dye-based assay. Put shortly: as §1
Assay [5] concerns the target T2, Vitamin D3 receptor (Bos taurus) (UniProt Q28037).
T2 sequence (whole entry): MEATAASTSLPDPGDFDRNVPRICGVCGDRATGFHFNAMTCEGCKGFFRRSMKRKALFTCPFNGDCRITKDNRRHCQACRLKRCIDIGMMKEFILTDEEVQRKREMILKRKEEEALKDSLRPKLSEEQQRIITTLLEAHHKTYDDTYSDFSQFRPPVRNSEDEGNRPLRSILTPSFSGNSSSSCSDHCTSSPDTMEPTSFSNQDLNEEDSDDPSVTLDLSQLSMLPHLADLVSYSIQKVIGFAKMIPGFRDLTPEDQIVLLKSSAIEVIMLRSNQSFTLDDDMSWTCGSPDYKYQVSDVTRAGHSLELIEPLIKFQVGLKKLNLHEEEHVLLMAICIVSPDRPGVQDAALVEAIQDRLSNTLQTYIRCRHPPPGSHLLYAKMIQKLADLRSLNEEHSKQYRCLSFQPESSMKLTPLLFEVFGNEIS
The experiment in a line: Displacement of [3H]1alpha,25(OH)2D3 from bovine thymus VDR incubated for 19 hrs by radioactivity based competitive binding assay. Put shortly:
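Bovine thymus VDR in 0.05 M phosphate buffer (pH 7.4) with 0.3 M KCl and 5 mM DTT. Incubated 19 h at 4 °C with 0.072 nM [3H]1α,25(OH)2D3 plus graded amounts of analog or vehicle. Bound and free ligand separated on dextran-coated charcoal (20 min, 4 °C), then centrifuged at 1000g. Supernatant radioactivity counted; run in duplicate.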
Background: In a radioligand displacement assay an active substance lowers the binding of a labelled ligand.

SMILES strings stand for the structures. Calls of active or inactive are those of the source. The calls are words filed in the database; no cut-off is given here.

Regarding `CC(=O)O[C@@H]1CC[C@@]2(C)[C@H](CC[C@@H]3[C@@H]2CC[C@]2(C)[C@@H]([C@H](C)CCC(=O)O)CC[C@@H]32)C1`, the outcome in assay [1] and in assay [2] was Active.
With `C[C@H](CCC(=O)O)[C@H]1CC[C@H]2[C@@H]3CC[C@@H]4C[C@H](OC(=O)C(F)(F)F)CC[C@]4(C)[C@H]3CC[C@]12C`, the outcome in assay [3] was Active. In addition, in assay [4], the result was inactive.
Regarding `C[C@H](CCC(=O)O)[C@H]1CC[C@H]2[C@@H]3CC[C@@H]4C[C@H](NS(C)(=O)=O)CC[C@]4(C)[C@H]3CC[C@]12C`, the outcome in assay [4] was Active.
In the case of `COC(=O)O[C@@H]1CC[C@@]2(C)[C@H](CC[C@@H]3[C@@H]2CC[C@]2(C)[C@@H]([C@H](C)CCC(=O)O)CC[C@@H]32)C1`, in assay [4], the outcome was inactive.
Consider `C[C@H](CCC(=O)O)[C@H]1CC[C@H]2[C@@H]3CC[C@@H]4C[C@H](OS(C)(=O)=O)CC[C@]4(C)[C@H]3CC[C@]12C`, for which the outcome in assay [2] and in assay [5] was Active.
For `C[C@H](CCC(=O)O)[C@H]1CC[C@H]2[C@@H]3CC[C@@H]4C[C@H](OC(=O)c5ccccc5)CC[C@]4(C)[C@H]3CC[C@]12C`, the result in assay [4] was inactive.
